# Laboratory results taken from ChEMBL document CHEMBL2331329, “Synthesis and biological evaluation of 2-(alkoxycarbonyl)-3-anilinobenzo[b]thiophenes and thieno[2,3-b]pyridines as new potent anticancer agents” (J Med Chem, 2013).
# pIC50: −log10 of the molar value. Activity calls are given as the source filed them. The rule behind the calls is not given here.
# Key:
# [1] = Cytotoxicity against human A549-T12 cells after 72 hrs by MTT assay; assay type: functional, cell-based; details: A549, 72 h
# Summary of the method: (§1)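 Mean ± SE of at least three independent experiments. Resistance ratio = IC50 in resistant line/IC50 in nonresistant line.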
# HeLa [2] = experiment: Induction of apoptosis in human HeLa cells assessed as caspase-9 cleavage at 10 to 100 nM after 24 to 48 hrs by Western Blot analysis; assay type: functional, cell-based
# Summary of the method: (§2)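 HeLa cells exposed to 10 or 100 nM for 24 or 48 h, washed in ice-cold PBS, lysed on ice 30 min, spun at 15000g at 4 °C. 20 μg protein run on 7.5–15% SDS–PAGE, blotted to PVDF, blocked overnight at 4 °C. Primary antibodies 2 h at room temperature, peroxidase secondary 60 min, ECL detection, β-actin reprobe as loading control.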
# HeLa [3] = experiment: Induction of apoptosis in human HeLa cells assessed as phosphorylated Mcl-1 at 10 nM after 48 hrs by Western Blot analysis; assay type: functional, cell-based; summary of the method: as §2
# HT-29 = experiment: Cell cycle arrest in human HT-29 cells assessed as accumulation at G2/M phase at >20 nM after 24 hrs by propidium iodide staining-based flow cytometry; assay type: functional
# Summary of the method: (§3)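 Jurkat, HT-29 and HeLa cells in exponential growth (5 × 10^5 cells) treated 24 h at a range of concentrations. Fixed in ice-cold 70% ethanol, lysed with buffer containing RNase A and 0.1% Triton X-100, stained with propidium iodide. DNA content read by flow cytometry and the percentage of cells per cycle phase derived from DNA histograms.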
# HeLa [4] = experiment: Cell cycle arrest in human HeLa cells assessed as variation in cyclin B expression at 10 to 100 nM after 24 to 48 hrs by Western Blot analysis; assay type: functional, cell-based; summary of the method: as §2
# CCRF-CEM = experiment: Cytotoxicity against human CEM cells after 72 hrs by MTT assay; assay type: functional, cell-based
# Summary of the method: (§4)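 MTT viability test: 8 × 10^3 cells per well settled 18 h at 37 °C, 5% CO2, then given fresh medium with compound (from 10 mM DMSO stocks, final DMSO ≤0.25%) for 72 h. […] CEMVbl-100 is a vinblastine-selected P-gp line; LoVoDoxo is grown in Ham's F12 with 0.1 μg/mL doxorubicin. Resistance index = resistant IC50/parental IC50.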
# Mus musculus = experiment: Toxicity in Balb/c mouse xenografted with mouse BNL 1ME A.7R.1 cells assessed as decrease in body weight at 5 mg/kg, ip; assay type: organism-based; set-up: dose 5 mg/kg, route intraperitoneal; details: in vivo
# Summary of the method: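 Male Balb/c mice, 8 weeks old, given 10^7 syngeneic BNL 1ME A.7R.1 hepatoma cells subcutaneously in the dorsal region in 200 μL PBS. Randomised to groups of five. Dosed intraperitoneally once daily for 7 days at 5 mg/kg in 0.9% NaCl with 5% PEG 400 and 0.5% Tween 80, against vehicle and CA-4P. Tumours measured daily by caliper, V = AB2/2; body weight recorded. Mean ± SEM.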
# MCF7 = experiment: Cytotoxicity against human MCF7 cells after 72 hrs by MTT assay; assay type: functional, cell-based; details: MCF7, 72 h
# [5] = Selectivity ratio of IC50 for human CEM cells to IC50 for human PHA-stimulated PBL cells; assay type: ADME, cell-based; details: CEM cells and PHA-stimulated PBL cells, read-out: Ratio IC50
# Jurkat = experiment: Cell cycle arrest in human Jurkat cells assessed as accumulation at G2/M phase at 20 nM after 24 hrs by propidium iodide staining-based flow cytometry; assay type: functional; summary of the method: as §3
# HeLa [6] = experiment: Induction of apoptosis in human HeLa cells assessed as mitochondrial membrane depolarization at 10 to 100 nM by JC-1 staining; assay type: functional, cell-based; details: TDE = time-dependent effect
# Summary of the method: (§5)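 HeLa cells treated 24 or 48 h, then stained with the potentiometric dye JC-1. Proportion of cells with depolarised mitochondria read by flow cytometry. Mean ± SEM of three independent experiments.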
# HeLa [7] = experiment: Induction of apoptosis in human HeLa cells assessed as survivin phosphorylation on Thr32 after 24 to 48 hrs by Western Blot analysis; assay type: functional, cell-based; summary of the method: as §2
# HeLa [8] = experiment: Cell cycle arrest in human HeLa cells assessed as accumulation at G2/M phase at >20 nM after 24 hrs by propidium iodide staining-based flow cytometry; assay type: functional; summary of the method: as §3
# HL-60 = experiment: Ratio of Combretastatin A-4 IC50 to compound IC50 for human HL60 cells; assay type: functional
# HeLa [9] = experiment: Induction of apoptosis in human HeLa cells assessed as early apoptotic cells after 24 to 48 hrs by annexin V-FITC/Propidium iodide staining-based flow cytometry; assay type: functional, cell-based
# Summary of the method: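 HeLa cells treated 24 or 48 h, then co-labelled with annexin-V–FITC and propidium iodide. Flow cytometry with 488 nm excitation and emission at 525 nm (FITC) and 585 nm (PI); early apoptotic cells counted as annexin-V+/PI−. Mean ± SEM of three independent experiments.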
# A549 = experiment: Resistance index, ratio of IC50 for human A549-T12 cells to IC50 for human A549 cells; assay type: functional; summary of the method: as §1
# [10] = Cytotoxicity against human LoVo/DX cells after 72 hrs by MTT assay; assay type: functional, cell-based; summary of the method: as §4
# HeLa [11] = experiment: Induction of apoptosis in human HeLa cells assessed as mitochondrial membrane depolarization after 24 to 48 hrs by JC-1 staining; assay type: functional, cell-based; summary of the method: as §5
# PBL = experiment: Cytotoxicity against human PHA-stimulated PBL cells after 72 hrs by MTT assay; assay type: cell-based
# Summary of the method: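 Peripheral blood lymphocytes from healthy donors isolated on a Lymphoprep gradient and rested overnight in RPMI-1640 with 10% FBS. Nonadherent cells at 5 × 10^5 cells/mL, with 2.5 μg/mL PHA for proliferating cultures or without it for resting ones. Compound exposure 72 h, viability by MTT. Mean ± SEM of three experiments.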
# LoVo = experiment: Resistance index, ratio of IC50 for human LoVo/DX cells to IC50 for human LoVo cells; assay type: functional; summary of the method: as §4
# HeLa [12] = experiment: Induction of apoptosis in human HeLa cells assessed as caspase-3 cleavage at 10 to 100 nM after 24 to 48 hrs by Western Blot analysis; assay type: functional, cell-based; summary of the method: as §2
# [13] = Cytotoxicity against human SEM cells after 72 hrs by MTT assay; assay type: functional, cell-based
# Summary of the method: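 Cells plated at 8 × 10^3 per well, 18 h at 37 °C, 5% CO2, then fresh medium with graded compound concentrations (DMSO ≤0.25%) for 72 h. Jurkat, SEM, HL-60 grown in RPMI-1640; A549, HeLa, HT-29, MCF-7 in DMEM; 10% FBS with penicillin/streptomycin. MTT viability read-out; IC50 vs 0.25% DMSO controls; mean ± SE of at least three independent experiments.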
# HeLa [14] = experiment: Induction of apoptosis in human HeLa cells assessed as Bcl-XL phosphorylation at 10 to 100 nM after 24 to 48 hrs by Western Blot analysis; assay type: functional, cell-based; summary of the method: as §2
# HeLa [15] = experiment: Cell cycle arrest in human HeLa cells assessed as accumulation at G2/M phase after 24 hrs by propidium iodide staining-based flow cytometry; assay type: functional; summary of the method: as §3
# [16] = Inhibition of bovine brain tubulin polymerization after 20 mins by turbidimetric analysis; set-up: species or system Bos taurus
# Summary of the method: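 Bovine brain tubulin (10 μM) preincubated with varying compound concentrations in glutamate buffer at 30 °C, chilled to 0 °C, 0.4 mM GTP added, then warmed to 30 °C in a recording spectrophotometer.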
# HeLa [17] = experiment: Induction of apoptosis in human HeLa cells assessed as decrease in unphosphorylated Mcl-1 at 10 to 100 nM after 24 hrs by Western Blot analysis; assay type: functional, cell-based; summary of the method: as §2
smiles,measurement,setting,value
COC(=O)c1sc2cc(OC)ccc2c1Nc1cc(OC)c(OC)c(OC)c1,pIC50,[1],7.90
same,Activity,HeLa [2],Active
same,Activity,HeLa [3],inactive
same,Activity,HT-29,>80%
same,Activity,HeLa [4],inactive
same,pIC50,CCRF-CEM,8.49
same,Activity,Mus musculus,Toxic
same,pIC50,MCF7,9.15
same,selectivity ratio,[5],2000
same,Activity,Jurkat,Active
same,Activity,HeLa [6],tde
same,Activity,HeLa [7],Active
same,Activity,HeLa [8],>80%
same,Ratio IC50,HL-60,2
same,Activity,HeLa [9],Dose-dependent effect
same,Ratio IC50,A549,1.5
same,pIC50,[10],9.40
same,Activity,HeLa [11],Dose-dependent effect
same,pIC50,PBL,< 5.00
same,Ratio IC50,LoVo,1.3
same,Activity,HeLa [12],Active
same,pIC50,[13],7.99
same,Activity,HeLa [14],Active
same,Activity,HeLa [15],Dose-dependent effect
same,pIC50,[16],6.06
same,Activity,HeLa [17],Active
